One molecule from ChEMBL document CHEMBL4765365, “Design, synthesis and antitumour evaluation of pyrrolo[1,2-f]-phenanthridine and dibenzo[f,h]pyrrolo[1,2-b]isoquinoline derivatives” (Eur J Med Chem, 2020) can be followed below.

Data set [1] has as its system HCT-116. In words: Induction of cell cycle arrest in human HCT-116 cells assessed as G1 phase at 0.375 uM incubated for 12 hrs by PI staining based flow cytometry analysis (reference value: 53.6 +/- 4.5 %). In kind it is functional. A general note: Flow cytometry measures light scatter and fluorescence of single cells or particles in a stream.
Data set [2] is described as follows: Cytotoxicity against human PacaS1 cells assessed as reduction in cell viability incubated for 72 hrs by XTT assay. To be noted: PacaS1, 72 h. In kind it is functional, cell-based. Background: Tetrazolium dyes change colour on reduction, which living cells bring about.
In data set [3] the test system is HCT-116. The data set can be described thus: Induction of cell cycle arrest in human HCT-116 cells assessed as G1 phase at 0.75 uM incubated for 24 hrs by PI staining based flow cytometry analysis (reference value: 55 +/- 9.8 %). The format is functional.
Data set [4] concerns HCT-116. In words: Induction of cell cycle arrest in human HCT-116 cells assessed as S phase at 0.375 uM incubated for 36 hrs by PI staining based flow cytometry analysis (reference value: 7.9 +/- 3.7 %). The format is functional.
Data set [5] concerns NCI-H460. In words: Induction of cell cycle arrest in human NCI-H460 cells assessed as S phase at 3 uM incubated for 24 hrs by PI staining based flow cytometry analysis (reference value: 11.7 +/- 6.1 %). In kind it is functional.
Data set [6] has as its system NCI-H460. In words: Induction of cell cycle arrest in human NCI-H460 cells assessed as G2/M phase at 0.75 uM incubated for 12 hrs by PI staining based flow cytometry analysis (reference value: 22.9 +/- 6.8 %). The format is functional.
Data set [7] has as its system NCI-H460. In words: Induction of apoptosis in human NCI-H460 cells assessed as late apoptotic cells at 1.5 uM incubated for 48 hrs by annexin V-FITC and PI staining based flow cytometry analysis (reference value: 7.3 %). In kind it is functional.
The subject of data set [8] is HCT-116. The data set can be described thus: Induction of cell cycle arrest in human HCT-116 cells assessed as S phase at 0.75 uM measured at 0 hrs by PI staining based flow cytometry analysis (reference value: 12.4 +/- 6.2 %). The format is functional.
Data set [9] concerns HCT-116. The data set can be described thus: Induction of cell cycle arrest in human HCT-116 cells assessed as G2/M phase at 0.75 uM incubated for 12 hrs by PI staining based flow cytometry analysis (reference value: 21.7 +/- 1.9 %). In kind it is functional.
Data set [10] deals with NCI-H460. In words: Induction of apoptosis in human NCI-H460 cells assessed as viable cells at 1.5 uM incubated for 48 hrs by annexin V-FITC and PI staining based flow cytometry analysis (reference value: 90.1 %). In kind it is functional. The settings on record: read-out: Activity.
For data set [11], the system named is NCI-H460. In words: Induction of cell cycle arrest in human NCI-H460 cells assessed as G1 phase at 0.75 uM measured at 0 hrs by PI staining based flow cytometry analysis (reference value: 53.4 +/- 4.8 %). In kind it is functional.
Data set [12] deals with NCI-H460. The data set can be described thus: Induction of cell cycle arrest in human NCI-H460 cells assessed as S phase at 1.5 uM incubated for 12 hrs by PI staining based flow cytometry analysis (reference value: 11.2 +/- 4.3 %). In kind it is functional.
The test system of data set [13] is NCI-H460. The data set can be described thus: Induction of cell cycle arrest in human NCI-H460 cells assessed as S phase at 3 uM incubated for 12 hrs by PI staining based flow cytometry analysis (reference value: 11.2 +/- 4.3 %). The format is functional.
Data set [14] deals with NCI-H460. In words: Induction of cell cycle arrest in human NCI-H460 cells assessed as G2/M phase at 1.5 uM incubated for 36 hrs by PI staining based flow cytometry analysis (reference value: 25 +/- 1.2 %). The format is functional.
Data set [15] concerns HCT-116. In words: Induction of cell cycle arrest in human HCT-116 cells assessed as G1 phase at 0.75 uM incubated for 12 hrs by PI staining based flow cytometry analysis (reference value: 53.6 +/- 4.5 %). In kind it is functional.
In data set [16] the test system is NCI-H460. The data set can be described thus: Antitumor activity against human NCI-H460 cells xenografted in nude mouse assessed as reduction in tumor size at 30 mg/kg, iv administered for 5 days and repeated cycle for 2 days interval and measured on day 24. The format is functional. To be noted: 576 h, time 24 day, read-out: TGI.
Data set [17] concerns NCI-H460. In words: Induction of cell cycle arrest in human NCI-H460 cells assessed as G0 phase at 0.75 uM incubated for 12 hrs by PI staining based flow cytometry analysis (reference value: 2.9 +/- 2.4 %). In kind it is functional.
Data set [18] concerns NCI-H460. In words: Induction of cell cycle arrest in human NCI-H460 cells assessed as G1 phase at 3 uM measured at 0 hrs by PI staining based flow cytometry analysis (reference value: 53.4 +/- 4.8 %). In kind it is functional.
In data set [19] the test system is NCI-H460. The data set can be described thus: Induction of cell cycle arrest in human NCI-H460 cells assessed as S phase at 3 uM incubated for 36 hrs by PI staining based flow cytometry analysis (reference value: 7.6 +/- 3.9 %). In kind it is functional.
The test system of data set [20] is NCI-H460. In words: Induction of cell cycle arrest in human NCI-H460 cells assessed as G1 phase at 3 uM incubated for 24 hrs by PI staining based flow cytometry analysis (reference value: 56.8 +/- 7.6 %). The format is functional.
For data set [21], the system named is NCI-H460. The data set can be described thus: Induction of cell cycle arrest in human NCI-H460 cells assessed as G2/M phase at 0.75 uM measured at 0 hrs by PI staining based flow cytometry analysis (reference value: 25.2 +/- 4 %). The format is functional.
In data set [22] the test system is HCT-116. The data set can be described thus: Induction of cell cycle arrest in human HCT-116 cells assessed as G0 phase at 1.5 uM incubated for 12 hrs by PI staining based flow cytometry analysis (reference value: 2.2 +/- 1.7 %). The format is functional.
Data set [23] is described as follows: Toxicity in nude mouse xenografted with human HCT-116 cells assessed as reduction in body weight at 30 mg/kg, iv administered for 5 days and repeated cycle for 2 days interval and measured on day 24. The format is organism-based. The settings on record: in vivo, 576 h, time 24 day. A digest of the protocol:
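Nude mice carried human HCT116 colorectal xenografts. Dosing was i.v. at 30 mg/kg once daily for five days (QD×5), and this cycle was given twice with a 2-day gap. Body weight was tracked against vehicle-treated mice, with tumour assessment at day 24.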

In data set [24] the test system is CCRF-CEM. In words: Cytotoxicity against human CCRF-CEM cells assessed as reduction in cell viability incubated for 72 hrs by XTT assay. The format is functional, cell-based.

For orientation: IC50 means the concentration at which inhibition is half-maximal. As to `OCc1cn2c3ccccc3c3ccccc3c2c1CO`, the Activity was determined as 51.6% in data set [1]; 57.4% in data set [3]; 8.2% in data set [4]; 10.9% in data set [5]; 23.7% in data set [6]; 13.7% in data set [7]. Besides, the Activity was found to be 12.6% in data set [8]; 23.2% in data set [9]; 54.9% in data set [11]; 16.3% in data set [12]; 17.3% in data set [13]; 17.5% in data set [14]. Further, the Activity stood at 51.6% in data set [15]; 3.7% in [17]; 52.1% in data set [18]; 9.6% in data set [19]; 49.3% in data set [20]; 24.2% in data set [21]. Also, the Activity is recorded as 1.9% in [22] and “Non-Toxic” in data set [23]. Also, the concentration for half-maximal inhibition (IC50) in data set [2] was 1410 nM; in data set [24], 370 nM. In [10], the viability at 1.5 µM was determined as 82.2%. In addition, in data set [16], the inhibition in vivo at 30 mg/kg was determined as 66%.
